The results in this text go back to ChEMBL document CHEMBL4311941, “Development of Multifunctional Histone Deacetylase 6 Degraders with Potent Antimyeloma Activity” (J Med Chem, 2019).

The target in test [1] is T1, Protein cereblon/Protein deacetylase HDAC6 (Homo sapiens, UniProt Q9UBN7+Q96SW2). Kind of test: Protac activity at CRBN/HDAC6 in human MM1S cells assessed as HDAC6 degradation at 100 nM measured after 6 hrs in presence of HDAC6 inhibitor Next-A by Western blot analysis. Type of test: cell-based.
Test [2] deals with T1, Protein cereblon/Protein deacetylase HDAC6. Kind of test: Protac activity at CRBN/HDAC6 in human A431 cells assessed as HDAC6 degradation up to 3 uM incubated for 12 hrs by Western blot analysis. Type of test: cell-based.
Test [3] deals with Protein cereblon/Zinc finger protein Aiolos (Homo sapiens) (UniProt Q96SW2+Q9UKT9). The experiment in a line: Protac activity at CRBN/IKZF3 in human MM1S cells assessed as IKZF3 degradation at 100 nM measured after 4 hrs by Western blot analysis. Type of test: cell-based. A digest of the protocol:
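Time course in MM1S cells (1 × 10^6 cells per well, seeded overnight) under 100 nM degrader. Whole-cell RIPA lysates analysed by 7.5−12% SDS-PAGE and PVDF immunoblot. Primary antibody at 4 °C overnight, HRP secondary 1 h, ECL detection with densitometry.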
(In general: A western blot detects proteins with antibodies after separation by electrophoresis.)

Test [4] addresses Cereblon/Ikaros (Homo sapiens) (UniProt Q96SW2+Q13422). The experiment in a line: Protac activity at CRBN/IKZF1 in human MM1S cells assessed as IKZF1 degradation at 100 nM measured after 6 hrs in presence of HDAC6 inhibitor Next-A by Western blot analysis. Format: cell-based. The method, boiled down: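 MM1S cells seeded at 1 × 10^6 per well overnight. Pretreated 1 h with pomalidomide, Next-A, MLN 4924 or DMSO, then given 100 nM degrader or DMSO for 6 h. Lysed in RIPA with protease inhibitors, 10−40 μg protein run on SDS-PAGE and transferred to PVDF. Blots probed for IKZF1/IKZF3, detected by ECL and quantified by densitometry.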

Test [5] concerns the target T2, Histone deacetylase 8 (Homo sapiens, UniProt Q9BY41).
T2 sequence (Q9BY41 whole entry): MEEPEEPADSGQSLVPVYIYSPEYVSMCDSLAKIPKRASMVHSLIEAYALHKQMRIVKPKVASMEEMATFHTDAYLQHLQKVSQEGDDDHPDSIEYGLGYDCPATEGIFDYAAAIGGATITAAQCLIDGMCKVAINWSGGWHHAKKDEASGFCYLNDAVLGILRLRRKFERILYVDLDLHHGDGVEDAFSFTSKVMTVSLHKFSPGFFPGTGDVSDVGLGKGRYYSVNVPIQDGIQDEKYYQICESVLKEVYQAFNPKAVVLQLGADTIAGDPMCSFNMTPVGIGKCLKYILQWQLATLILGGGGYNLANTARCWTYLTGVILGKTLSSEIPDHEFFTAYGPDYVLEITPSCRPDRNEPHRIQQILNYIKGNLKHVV
Kind of test: Inhibition of human N-terminal tagged human HDAC8 expressed in HEK293T/17 using Boc-[TFA-Lys]-AMC as substrate preincubated for 10 mins followed by substrate addition and measured after 60 mins by fluorescence assay.

Test [6] has as its target T1, Protein cereblon/Protein deacetylase HDAC6. The experiment in a line: Protac activity at CRBN/HDAC6 in human MM1S cells assessed as HDAC6 degradation at 3 to 30 nM measured after 6 hrs by Western blot analysis. Type of test: cell-based.
Test [7] deals with T3, Histone deacetylase 7 (Homo sapiens, UniProt Q8WUI4).
T3 sequence (Q8WUI4 whole entry): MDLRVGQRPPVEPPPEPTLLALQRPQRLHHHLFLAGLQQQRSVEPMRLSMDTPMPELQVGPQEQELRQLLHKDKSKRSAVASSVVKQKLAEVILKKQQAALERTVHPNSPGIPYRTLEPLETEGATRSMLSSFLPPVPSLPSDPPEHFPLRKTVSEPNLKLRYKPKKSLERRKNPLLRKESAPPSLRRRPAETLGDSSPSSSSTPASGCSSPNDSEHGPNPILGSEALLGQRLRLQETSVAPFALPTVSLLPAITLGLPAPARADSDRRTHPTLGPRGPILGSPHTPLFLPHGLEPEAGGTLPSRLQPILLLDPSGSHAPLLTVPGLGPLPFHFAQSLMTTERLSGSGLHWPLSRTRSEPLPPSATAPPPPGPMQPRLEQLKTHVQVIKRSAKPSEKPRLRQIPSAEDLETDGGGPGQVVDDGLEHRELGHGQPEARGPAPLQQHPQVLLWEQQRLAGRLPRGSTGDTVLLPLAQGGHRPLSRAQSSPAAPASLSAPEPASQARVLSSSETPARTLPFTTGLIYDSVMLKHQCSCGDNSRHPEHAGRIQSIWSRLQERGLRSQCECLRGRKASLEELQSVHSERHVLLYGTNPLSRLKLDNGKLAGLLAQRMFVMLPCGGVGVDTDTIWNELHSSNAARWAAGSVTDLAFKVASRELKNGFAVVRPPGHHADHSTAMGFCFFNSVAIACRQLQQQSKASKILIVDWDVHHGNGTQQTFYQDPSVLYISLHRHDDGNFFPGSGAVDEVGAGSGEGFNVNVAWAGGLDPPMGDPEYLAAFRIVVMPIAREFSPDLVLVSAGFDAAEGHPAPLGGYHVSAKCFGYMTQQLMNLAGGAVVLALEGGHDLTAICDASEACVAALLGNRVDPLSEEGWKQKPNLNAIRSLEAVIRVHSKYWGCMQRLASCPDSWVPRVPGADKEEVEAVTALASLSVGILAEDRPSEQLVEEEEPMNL
The experiment in a line: Inhibition of human N-terminal tagged human HDAC7 expressed in HEK293T/17 using Boc-[TFA-Lys]-AMC as substrate preincubated for 10 mins followed by substrate addition and measured after 60 mins by fluorescence assay.

In test [8] the target is Protein cereblon/Histone deacetylase 4 (Homo sapiens) (UniProt P56524+Q96SW2). The experiment in a line: Protac activity at CRBN/HDAC4 in human MM1S cells assessed as HDAC4 degradation at 100 nM measured after 6 hrs in presence of proteasome inhibitor bortezomib by Western blot analysis. Format: cell-based.
The test system of test [9] is MM1.S. Kind of test: Antiproliferative activity against human MM1S cells assessed as reduction in cell viability at 1 uM measured after 72 hrs by resazurin dye based assay. Format: functional. (Resazurin is reduced to fluorescent resorufin, in cell work by metabolically active cells.)
The target of test [10] is T1, Protein cereblon/Protein deacetylase HDAC6. Kind of test: Protac activity at CRBN/HDAC6 in human MM1S cells assessed as HDAC6 degradation at 100 nM measured after 6 hrs in presence of proteasome inhibitor MG132 by Western blot analysis. Type of test: cell-based.
Test [11] concerns MM1.S. The experiment in a line: Induction of apoptosis in human MM1S cells assessed as cleavage of casapse3 measured after 48 hrs by Western blot analysis. Format: functional, cell-based.
The target of test [12] is T1, Protein cereblon/Protein deacetylase HDAC6. The experiment in a line: Protac activity at CRBN/HDAC6 in human MM1S cells assessed as HDAC6 degradation at 10 to 100 nM measured after 6 hrs by Western blot analysis. Format: cell-based.
Test [13] concerns MM1.S. The experiment in a line: Effect on IKZF3 mRNA expression in human MM1S cells at 100 nM measured after 6 hrs by SYBR green dye-based qRT-PCR analysis. Type of test: functional, cell-based. A digest of the protocol:
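After treatment, MM1S cells washed twice with cold PBS. Total RNA extracted and normalized, then reverse-transcribed. 10 ng cDNA amplified with SYBR Green: 50 °C 2 min, 95 °C 2 min, then 40 cycles of 95 °C 1 s / 60 °C 30 s, followed by a melt curve. Expression calculated by the 2−ΔΔCt method.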

The target of test [14] is T1, Protein cereblon/Protein deacetylase HDAC6. The experiment in a line: Protac activity at CRBN/HDAC6 in human MM1S cells assessed as HDAC6 degradation at 100 nM measured after 6 hrs in presence of NAE inhibitor MLN 4924 by Western blot analysis. Format: cell-based.

Calls of active or inactive are those of the source. No cut-off for these calls is given here.

T1 sequence (Q96SW2 whole entry, looked up): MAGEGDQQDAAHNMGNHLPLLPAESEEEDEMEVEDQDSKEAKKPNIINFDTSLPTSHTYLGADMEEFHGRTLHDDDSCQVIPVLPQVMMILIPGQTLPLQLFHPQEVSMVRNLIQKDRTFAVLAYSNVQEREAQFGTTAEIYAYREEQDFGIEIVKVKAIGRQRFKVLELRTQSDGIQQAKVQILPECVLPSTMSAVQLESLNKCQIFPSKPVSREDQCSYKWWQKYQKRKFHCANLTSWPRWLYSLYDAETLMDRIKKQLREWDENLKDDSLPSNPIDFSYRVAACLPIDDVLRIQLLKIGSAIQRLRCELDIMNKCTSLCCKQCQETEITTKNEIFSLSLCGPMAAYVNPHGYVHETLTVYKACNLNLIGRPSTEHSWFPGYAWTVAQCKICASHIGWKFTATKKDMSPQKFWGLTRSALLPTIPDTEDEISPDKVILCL
T1 sequence (Q9UBN7 whole entry, looked up): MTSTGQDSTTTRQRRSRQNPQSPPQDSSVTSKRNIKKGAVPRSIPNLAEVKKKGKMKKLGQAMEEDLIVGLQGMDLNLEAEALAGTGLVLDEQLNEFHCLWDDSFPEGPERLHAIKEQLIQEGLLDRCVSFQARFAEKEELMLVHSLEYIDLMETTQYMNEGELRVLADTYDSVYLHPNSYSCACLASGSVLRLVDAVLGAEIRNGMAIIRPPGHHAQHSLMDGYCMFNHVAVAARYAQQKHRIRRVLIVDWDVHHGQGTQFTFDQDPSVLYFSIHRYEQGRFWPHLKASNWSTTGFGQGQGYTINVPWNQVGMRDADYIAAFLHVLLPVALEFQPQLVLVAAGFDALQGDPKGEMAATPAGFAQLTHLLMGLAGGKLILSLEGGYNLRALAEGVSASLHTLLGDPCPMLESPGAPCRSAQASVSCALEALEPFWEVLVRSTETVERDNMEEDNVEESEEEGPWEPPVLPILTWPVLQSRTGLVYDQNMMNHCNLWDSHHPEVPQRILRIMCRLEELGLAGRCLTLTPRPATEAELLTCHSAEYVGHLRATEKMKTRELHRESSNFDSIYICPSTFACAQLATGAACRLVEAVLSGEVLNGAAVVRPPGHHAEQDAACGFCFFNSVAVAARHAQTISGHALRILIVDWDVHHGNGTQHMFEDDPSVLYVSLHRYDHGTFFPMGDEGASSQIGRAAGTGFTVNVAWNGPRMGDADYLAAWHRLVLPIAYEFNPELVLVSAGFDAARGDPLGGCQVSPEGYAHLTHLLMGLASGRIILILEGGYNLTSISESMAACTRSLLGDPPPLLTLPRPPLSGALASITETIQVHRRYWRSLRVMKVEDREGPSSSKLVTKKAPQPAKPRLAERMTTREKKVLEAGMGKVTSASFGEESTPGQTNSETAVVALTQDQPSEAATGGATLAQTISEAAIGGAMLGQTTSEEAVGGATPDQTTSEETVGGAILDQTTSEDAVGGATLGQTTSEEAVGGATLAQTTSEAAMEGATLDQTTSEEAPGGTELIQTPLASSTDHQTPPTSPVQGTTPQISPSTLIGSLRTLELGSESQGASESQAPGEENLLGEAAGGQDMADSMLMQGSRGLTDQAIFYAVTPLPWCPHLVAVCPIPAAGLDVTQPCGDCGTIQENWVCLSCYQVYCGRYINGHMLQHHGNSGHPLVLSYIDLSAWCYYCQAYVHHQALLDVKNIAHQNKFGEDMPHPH
Protein cereblon/Zinc finger protein Aiolos (Homo sapiens), sequence (Q96SW2 whole entry, looked up): as the sequence (Q96SW2 whole entry, looked up) above
Protein cereblon/Zinc finger protein Aiolos (Homo sapiens), sequence (Q9UKT9 whole entry, looked up): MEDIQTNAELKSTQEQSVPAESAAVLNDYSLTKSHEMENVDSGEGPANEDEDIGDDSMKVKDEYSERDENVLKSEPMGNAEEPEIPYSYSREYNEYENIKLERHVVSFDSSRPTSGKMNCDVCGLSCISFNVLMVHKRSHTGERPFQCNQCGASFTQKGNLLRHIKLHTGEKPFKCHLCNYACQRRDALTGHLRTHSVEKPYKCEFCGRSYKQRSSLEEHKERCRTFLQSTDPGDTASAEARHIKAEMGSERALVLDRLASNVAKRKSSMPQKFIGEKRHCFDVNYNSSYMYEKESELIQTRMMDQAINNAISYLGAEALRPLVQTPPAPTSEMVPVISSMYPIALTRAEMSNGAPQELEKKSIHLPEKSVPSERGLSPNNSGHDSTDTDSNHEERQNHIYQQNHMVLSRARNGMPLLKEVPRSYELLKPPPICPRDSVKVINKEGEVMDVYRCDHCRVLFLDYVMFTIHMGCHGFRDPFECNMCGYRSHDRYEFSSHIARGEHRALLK
Protein cereblon/Histone deacetylase 4 (Homo sapiens), sequence (P56524 whole entry, looked up): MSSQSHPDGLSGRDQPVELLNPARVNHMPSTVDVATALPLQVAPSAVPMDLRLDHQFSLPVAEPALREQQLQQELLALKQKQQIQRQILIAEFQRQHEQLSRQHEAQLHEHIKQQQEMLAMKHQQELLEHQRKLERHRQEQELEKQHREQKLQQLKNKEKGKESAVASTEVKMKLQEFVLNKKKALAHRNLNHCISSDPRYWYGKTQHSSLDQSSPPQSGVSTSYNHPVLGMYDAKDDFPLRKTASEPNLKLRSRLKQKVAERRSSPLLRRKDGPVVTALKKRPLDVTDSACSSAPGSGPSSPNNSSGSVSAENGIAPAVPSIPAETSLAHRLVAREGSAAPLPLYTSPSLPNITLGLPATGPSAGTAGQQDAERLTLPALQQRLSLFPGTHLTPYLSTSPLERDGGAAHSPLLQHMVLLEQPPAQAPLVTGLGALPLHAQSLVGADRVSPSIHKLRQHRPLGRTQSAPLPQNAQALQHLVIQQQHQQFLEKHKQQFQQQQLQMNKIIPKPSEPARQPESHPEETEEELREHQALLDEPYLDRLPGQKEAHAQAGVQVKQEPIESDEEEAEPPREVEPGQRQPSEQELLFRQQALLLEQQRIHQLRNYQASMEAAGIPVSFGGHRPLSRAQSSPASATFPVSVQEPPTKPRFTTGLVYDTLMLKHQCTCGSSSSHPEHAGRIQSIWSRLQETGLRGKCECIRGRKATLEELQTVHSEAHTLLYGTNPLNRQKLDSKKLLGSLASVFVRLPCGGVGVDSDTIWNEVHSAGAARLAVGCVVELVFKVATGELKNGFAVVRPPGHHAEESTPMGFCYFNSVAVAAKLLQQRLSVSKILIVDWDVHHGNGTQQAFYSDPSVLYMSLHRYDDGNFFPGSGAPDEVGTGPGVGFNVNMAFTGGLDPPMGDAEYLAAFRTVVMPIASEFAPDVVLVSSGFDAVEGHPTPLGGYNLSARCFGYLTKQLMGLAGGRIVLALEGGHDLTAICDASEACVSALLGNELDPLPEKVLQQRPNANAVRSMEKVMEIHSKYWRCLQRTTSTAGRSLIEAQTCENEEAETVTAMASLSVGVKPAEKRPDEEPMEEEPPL
Protein cereblon/Histone deacetylase 4 (Homo sapiens), sequence (Q96SW2 whole entry, looked up): as the sequence (Q96SW2 whole entry, looked up) above

For `CCCCN(Cc1ccc(C(=O)NO)cc1)C(=O)Nc1ccc(OCCCCCn2cc(CNc3cccc4c3C(=O)N(C3CCC(=O)NC3=O)C4=O)nn2)cc1` (centres undefined), the result in test [1], in [8], in test [10] and in test [14] was inactive. For the same molecule, the result in test [2], in test [3], in [4], in test [6], in test [9] and in test [12] was Active. Moreover, the result in test [13] was Active. Moreover, the IC50 in test [5] and in [7] was 0.3 to 30 µM throughout. For the same molecule, the Activity entry in test [11] is “Dose-dependent effect”.

Usually IC50 stands for the concentration that gives 50% inhibition. A higher IC50 goes with weaker potency.
